Data reported in ChEMBL document CHEMBL4354879, “Bioisosteric Discovery of NPA101.3, a Second-Generation RET/VEGFR2 Inhibitor Optimized for Single-Agent Polypharmacology” (J Med Chem, 2020).
Activity calls are given as the source filed them. No cut-off for these calls is given here.

Columns and labels:
[1] = target: Proto-oncogene tyrosine-protein kinase receptor Ret (Homo sapiens, UniProt P07949); test: Inhibition of recombinant human GST-tagged RET cytoplasmic domain (658 to 1114 residues) expressed in baculovirus expression system using 5'FAM-EPLYWSFPA as substrate preincubated for 60 mins followed by substrate addition by microfluidic assay
[2] = target: Vascular endothelial growth factor receptor 2 (Homo sapiens, UniProt P35968); test: Inhibition of recombinant human His-tagged VEGFR2 cytoplasmic domain (789 to 1356 residues) expressed in baculovirus expression system using peptide substrate preincubated for 60 mins followed by substrate addition by microfluidic assay
[3] = target: Tyrosine-protein kinase Lyn (Homo sapiens) (UniProt P07948); test: Binding affinity to wild-type human partial length LYN (C219 to Q511 residues) expressed in bacterial expression system at 100 nM by Kinomescan method relative to control
[4] = target: T1, High affinity nerve growth factor receptor (Homo sapiens, UniProt P04629); test: Binding affinity to wild-type human partial length TRKA (G475 to G790 residues) expressed in mammalian expression system at 100 nM by Kinomescan method relative to control
Target sequence in this assay (P04629 33-796 limits assumed): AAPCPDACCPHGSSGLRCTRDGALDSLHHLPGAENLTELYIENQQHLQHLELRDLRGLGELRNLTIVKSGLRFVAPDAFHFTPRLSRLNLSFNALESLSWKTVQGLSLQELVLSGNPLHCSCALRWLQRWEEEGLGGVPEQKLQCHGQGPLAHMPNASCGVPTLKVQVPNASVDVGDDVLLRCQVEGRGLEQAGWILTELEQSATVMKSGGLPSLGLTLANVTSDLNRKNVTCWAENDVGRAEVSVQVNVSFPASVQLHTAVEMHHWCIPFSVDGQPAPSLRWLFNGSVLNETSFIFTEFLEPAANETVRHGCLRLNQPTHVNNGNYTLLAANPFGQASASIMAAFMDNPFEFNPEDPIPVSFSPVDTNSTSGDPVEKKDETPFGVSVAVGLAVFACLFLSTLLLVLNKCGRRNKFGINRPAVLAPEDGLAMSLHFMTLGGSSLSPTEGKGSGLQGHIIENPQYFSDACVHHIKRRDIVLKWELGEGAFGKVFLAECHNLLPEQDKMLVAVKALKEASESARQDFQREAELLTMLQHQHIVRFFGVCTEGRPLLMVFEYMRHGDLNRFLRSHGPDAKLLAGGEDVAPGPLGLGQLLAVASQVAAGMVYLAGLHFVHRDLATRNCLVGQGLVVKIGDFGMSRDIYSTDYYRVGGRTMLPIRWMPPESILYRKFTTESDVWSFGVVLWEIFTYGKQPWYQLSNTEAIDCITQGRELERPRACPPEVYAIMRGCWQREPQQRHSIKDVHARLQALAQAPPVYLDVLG

[5] = target: T1, High affinity nerve growth factor receptor; test: Inhibition of recombinant human His-tagged TRKA cytoplasmic domain (441 to 796 residues) expressed in baculovirus expression system using peptide substrate preincubated for 60 mins followed by substrate addition by microfluidic assay
Target sequence in this assay (P04629 whole entry, the tested form may be a part): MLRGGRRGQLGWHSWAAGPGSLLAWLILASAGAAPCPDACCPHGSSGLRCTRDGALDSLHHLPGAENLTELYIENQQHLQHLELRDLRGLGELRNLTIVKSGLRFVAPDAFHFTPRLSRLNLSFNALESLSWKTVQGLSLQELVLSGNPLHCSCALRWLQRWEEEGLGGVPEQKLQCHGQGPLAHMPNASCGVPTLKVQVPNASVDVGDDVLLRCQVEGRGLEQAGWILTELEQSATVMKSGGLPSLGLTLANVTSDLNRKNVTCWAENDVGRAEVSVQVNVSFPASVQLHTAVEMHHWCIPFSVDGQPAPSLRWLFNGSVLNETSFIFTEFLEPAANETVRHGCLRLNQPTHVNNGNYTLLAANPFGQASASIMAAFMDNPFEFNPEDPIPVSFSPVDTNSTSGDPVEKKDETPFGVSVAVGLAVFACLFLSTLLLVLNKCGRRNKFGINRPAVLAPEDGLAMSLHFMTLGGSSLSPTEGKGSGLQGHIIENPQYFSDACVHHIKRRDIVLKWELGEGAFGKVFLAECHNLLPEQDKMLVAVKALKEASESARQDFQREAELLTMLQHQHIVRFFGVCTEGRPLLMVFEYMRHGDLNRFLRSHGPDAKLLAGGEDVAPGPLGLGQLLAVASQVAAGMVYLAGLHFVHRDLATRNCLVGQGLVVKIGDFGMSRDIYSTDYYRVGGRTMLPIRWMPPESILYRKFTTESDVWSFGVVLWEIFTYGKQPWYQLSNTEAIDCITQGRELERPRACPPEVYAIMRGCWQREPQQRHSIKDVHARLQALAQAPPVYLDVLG

Homo sapiens [6] = species on record: Homo sapiens; test: Inhibition of NCOA4/RET isoform 9 (unknown origin) expressed in mouse NIH/3T3 cells assessed as reduction in RET phosphorylation at Y905 residue at 1 to 100 nM measured after 2 hrs by Western blot analysis; assay type: cell-based
Outline: (§1)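 Serum-starved RAT1 (RET point mutants) or NIH3T3 (RET rearrangements) cells expressing short RET-9 isoform, treated 2 h; 50 μg total lysate immunoblotted with anti-phospho-Y1062 and anti-phospho-Y905 RET antibodies, normalized to total RET; ECL detection. Compound from 50 mM DMSO stock diluted in growth medium.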

[7] = target: Centrosomal protein 43/RET (Homo sapiens) (UniProt P07949+O95684); test: Inhibition of FGFR1OP/RET isoform 9 (unknown origin) expressed in mouse NIH/3T3 cells assessed as reduction in RET phosphorylation at Y905 residue at 1 to 100 nM measured after 2 hrs by Western blot analysis; assay type: cell-based; outline: as §1
Homo sapiens [8] = species on record: Homo sapiens; test: Inhibition of CCDC6/RET isoform 9 (unknown origin) expressed in mouse NIH/3T3 cells assessed as reduction in RET phosphorylation at Y1062 residue at 1 to 100 nM measured after 2 hrs by Western blot analysis; assay type: cell-based; outline: as §1
[9] = target: Coiled-coil domain-containing protein 6/Tyrosine-protein kinase receptor RET (Homo sapiens) (UniProt P07949+Q16204); test: Inhibition of CCDC6/RET in human LC2/ad cells assessed as reduction in MAPK phosphorylation at 0.3 to 30 nM measured after 2 hrs by Western blot analysis; assay type: cell-based
[10] = target: T2, SHC-transforming protein 1 (Homo sapiens) (UniProt P29353); test: Effect on SHC phosphorylation in RET deficient human BCPAP cells at 1 to 100 nM measured after 2 hrs by western blot analysis; assay type: cell-based
T2 sequence (whole entry): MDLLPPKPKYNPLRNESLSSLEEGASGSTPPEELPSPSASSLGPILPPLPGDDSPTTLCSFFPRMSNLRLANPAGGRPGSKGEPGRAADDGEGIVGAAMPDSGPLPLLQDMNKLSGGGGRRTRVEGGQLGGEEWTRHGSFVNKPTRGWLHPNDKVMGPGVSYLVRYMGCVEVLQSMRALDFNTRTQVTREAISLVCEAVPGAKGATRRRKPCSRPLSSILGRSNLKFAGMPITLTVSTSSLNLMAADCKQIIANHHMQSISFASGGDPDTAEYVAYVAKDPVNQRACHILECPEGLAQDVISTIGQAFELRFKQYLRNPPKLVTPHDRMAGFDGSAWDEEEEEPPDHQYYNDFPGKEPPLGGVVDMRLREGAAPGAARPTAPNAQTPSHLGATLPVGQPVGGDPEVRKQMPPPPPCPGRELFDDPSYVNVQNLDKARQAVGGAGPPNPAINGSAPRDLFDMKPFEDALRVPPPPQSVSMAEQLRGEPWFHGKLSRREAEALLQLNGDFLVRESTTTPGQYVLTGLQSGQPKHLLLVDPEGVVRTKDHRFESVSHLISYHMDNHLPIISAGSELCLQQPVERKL

[11] = target: T2, SHC-transforming protein 1 (Homo sapiens); test: Effect on SHC phosphorylation in RET deficient human A549 cells at 1 to 100 nM measured after 2 hrs by western blot analysis; assay type: cell-based
Homo sapiens [12] = species on record: Homo sapiens; test: Effect on MAPK phosphorylation in RET deficient human Calu1 cells at 1 to 100 nM measured after 2 hrs by western blot analysis
[13] = test system: Proto-oncogene tyrosine-protein kinase receptor Ret (Homo sapiens), P07949 [M918T]; test: Inhibition of RET […] M918T mutant (unknown origin) expressed in mouse BAF3 cells assessed as reduction in RET phosphorylation at Y905 residue at 0.3 to 30 nM measured after 2 hrs by Western blot analysis; assay type: cell-based
Outline: (§2)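 Ba/F3 cells stably expressing long-isoform RET-51 mutants (electroporation), cultured in RPMI/10% FCS without IL-3; RET phosphorylation read by Western blot with anti-phospho-Y905 and anti-phospho-Y1062 antibodies, ECL detection.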

BaF3 = test: Inhibition of NCOA4/RET […] (unknown origin) expressed in mouse BAF3 cells assessed as reduction in RET phosphorylation at Y1062 residue at 0.3 to 30 nM measured after 2 hrs by Western blot analysis; assay type: cell-based; settings: Homo sapiens; outline: as §2
Mus musculus [14] = test: Antitumor activity against BALB/c nu/nu mouse implanted with mouse NIH/3T3 cells harboring HRAS G12V mutant assessed as reduction in tumor formation at 1 to 10 mg/kg, po administered once daily via gavage for 3 days; assay type: functional, organism-based
Outline: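 Nude mice (female BALB/c nu/nu, 6 weeks old) received subcutaneous dorsal inoculation (both sides) of NIH3T3 cells transformed by RET/C634Y (200000) or HRAS/G12V (50000). Four days later, before tumors appeared, mice were randomized to 1.0, 3.0 or 10 mg/kg/day oral gavage (8 mice/group) or vehicle (8 mice). Vehicle was 80% H2O, 19.875% Tween 20, 0.125% xanthan gum. Tumors were measured by caliper every 2–3 days, with volume = A×B²/2.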

[15] = Toxicity in BALB/c nu/nu mouse assessed as change in blood urea nitrogen level at 10 mg/kg, po administered daily for 7 days; assay type: organism-based; settings: in vivo, 168 h
Outline: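 Mice dosed orally with 10 mg/kg/day for 7 days; standard blood markers of organ damage measured.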

[16] = Toxicity in BALB/c nu/nu mouse assessed as change in phosphorus level at 10 mg/kg, po administered daily for 7 days; assay type: organism-based; settings: in vivo, 168 h
Mus musculus [17] = test: In vivo inhibition of RET isoform 9 C634Y mutant transfected in mouse NIH/3T3 cells implanted BALB/c nu/nu mouse assessed as reduction in RET phosphorylation at Y905 residue at 3 mg/kg, po administered once daily via gavage for 2 days measured 3 hrs post-last dose by Western blot analysis

Sequence of Coiled-coil domain-containing protein 6/Tyrosine-protein kinase receptor RET (Homo sapiens) (P07949 29-1114 limits assumed): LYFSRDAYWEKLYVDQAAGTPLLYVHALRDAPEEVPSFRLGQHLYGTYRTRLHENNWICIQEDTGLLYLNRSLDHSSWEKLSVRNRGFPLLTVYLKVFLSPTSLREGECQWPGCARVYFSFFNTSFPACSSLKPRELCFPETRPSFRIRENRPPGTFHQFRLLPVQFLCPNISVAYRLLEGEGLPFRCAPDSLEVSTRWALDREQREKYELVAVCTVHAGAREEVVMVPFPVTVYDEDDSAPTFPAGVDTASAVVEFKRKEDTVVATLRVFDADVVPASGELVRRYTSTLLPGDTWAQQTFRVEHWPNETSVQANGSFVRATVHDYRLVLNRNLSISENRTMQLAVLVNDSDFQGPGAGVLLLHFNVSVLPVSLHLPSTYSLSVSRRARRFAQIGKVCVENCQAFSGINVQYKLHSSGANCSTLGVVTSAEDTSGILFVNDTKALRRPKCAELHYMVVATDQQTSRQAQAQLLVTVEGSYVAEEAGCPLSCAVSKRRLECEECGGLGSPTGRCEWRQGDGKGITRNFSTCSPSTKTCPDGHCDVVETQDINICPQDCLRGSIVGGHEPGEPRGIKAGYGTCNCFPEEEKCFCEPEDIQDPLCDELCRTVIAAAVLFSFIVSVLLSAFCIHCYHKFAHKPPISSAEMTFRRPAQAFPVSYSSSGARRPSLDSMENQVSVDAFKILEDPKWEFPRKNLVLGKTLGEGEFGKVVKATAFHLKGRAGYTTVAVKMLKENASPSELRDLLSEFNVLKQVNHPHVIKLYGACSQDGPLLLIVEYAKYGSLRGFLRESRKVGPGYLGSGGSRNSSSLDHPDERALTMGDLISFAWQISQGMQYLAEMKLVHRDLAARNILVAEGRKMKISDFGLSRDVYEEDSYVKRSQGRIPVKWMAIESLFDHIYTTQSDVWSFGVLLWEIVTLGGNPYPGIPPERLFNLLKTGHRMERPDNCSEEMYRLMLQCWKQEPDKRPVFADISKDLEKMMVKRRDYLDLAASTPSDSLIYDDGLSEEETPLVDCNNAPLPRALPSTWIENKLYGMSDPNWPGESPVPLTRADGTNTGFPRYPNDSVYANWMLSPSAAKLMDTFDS
Sequence of Coiled-coil domain-containing protein 6/Tyrosine-protein kinase receptor RET (Homo sapiens) (Q16204 2-474 partner limits assumed): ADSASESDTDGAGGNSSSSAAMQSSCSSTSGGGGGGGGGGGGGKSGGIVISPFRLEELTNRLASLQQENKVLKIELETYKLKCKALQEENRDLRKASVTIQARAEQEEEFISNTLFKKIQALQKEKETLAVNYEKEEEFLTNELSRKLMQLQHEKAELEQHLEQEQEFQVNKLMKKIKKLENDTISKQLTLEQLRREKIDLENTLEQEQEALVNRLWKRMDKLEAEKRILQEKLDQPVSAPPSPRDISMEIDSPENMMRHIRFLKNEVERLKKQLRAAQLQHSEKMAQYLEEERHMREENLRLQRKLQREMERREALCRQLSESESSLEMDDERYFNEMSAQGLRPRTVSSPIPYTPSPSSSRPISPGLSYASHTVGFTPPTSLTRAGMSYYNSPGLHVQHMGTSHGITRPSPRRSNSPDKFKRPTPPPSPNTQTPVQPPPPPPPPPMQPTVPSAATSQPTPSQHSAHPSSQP
Sequence of Proto-oncogene tyrosine-protein kinase receptor Ret (Homo sapiens), P07949 [M918T] (P07949 whole entry M918T, canonical isoform): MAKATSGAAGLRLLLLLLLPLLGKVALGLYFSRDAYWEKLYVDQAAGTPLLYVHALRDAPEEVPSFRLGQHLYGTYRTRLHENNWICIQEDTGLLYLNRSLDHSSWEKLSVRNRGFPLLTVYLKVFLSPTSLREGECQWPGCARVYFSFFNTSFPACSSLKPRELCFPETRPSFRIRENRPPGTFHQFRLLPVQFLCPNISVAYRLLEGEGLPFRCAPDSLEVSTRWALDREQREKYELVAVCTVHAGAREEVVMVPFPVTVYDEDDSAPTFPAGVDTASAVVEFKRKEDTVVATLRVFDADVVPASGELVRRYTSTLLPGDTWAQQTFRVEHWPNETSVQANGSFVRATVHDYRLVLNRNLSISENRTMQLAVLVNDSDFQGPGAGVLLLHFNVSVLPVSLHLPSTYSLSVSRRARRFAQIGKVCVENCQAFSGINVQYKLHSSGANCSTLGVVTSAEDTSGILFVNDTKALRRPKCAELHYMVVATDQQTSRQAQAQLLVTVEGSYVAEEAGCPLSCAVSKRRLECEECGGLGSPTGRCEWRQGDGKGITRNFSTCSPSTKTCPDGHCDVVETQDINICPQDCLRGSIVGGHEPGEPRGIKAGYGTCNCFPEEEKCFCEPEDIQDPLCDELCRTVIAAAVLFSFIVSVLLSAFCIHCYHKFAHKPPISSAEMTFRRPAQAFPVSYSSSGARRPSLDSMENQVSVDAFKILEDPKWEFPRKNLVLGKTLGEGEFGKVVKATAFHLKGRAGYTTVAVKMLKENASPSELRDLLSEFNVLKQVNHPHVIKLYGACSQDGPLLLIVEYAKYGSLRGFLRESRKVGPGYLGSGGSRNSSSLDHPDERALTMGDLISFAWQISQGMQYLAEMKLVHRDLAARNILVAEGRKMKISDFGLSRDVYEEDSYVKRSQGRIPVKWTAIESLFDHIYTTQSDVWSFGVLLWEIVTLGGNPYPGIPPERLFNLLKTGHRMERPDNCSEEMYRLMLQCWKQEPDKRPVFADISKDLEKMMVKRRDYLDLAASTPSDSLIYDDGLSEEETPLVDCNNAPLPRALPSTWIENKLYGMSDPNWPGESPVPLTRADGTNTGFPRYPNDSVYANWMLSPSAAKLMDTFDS
Sequence of Centrosomal protein 43/RET (Homo sapiens) (O95684 whole entry, looked up, canonical isoform): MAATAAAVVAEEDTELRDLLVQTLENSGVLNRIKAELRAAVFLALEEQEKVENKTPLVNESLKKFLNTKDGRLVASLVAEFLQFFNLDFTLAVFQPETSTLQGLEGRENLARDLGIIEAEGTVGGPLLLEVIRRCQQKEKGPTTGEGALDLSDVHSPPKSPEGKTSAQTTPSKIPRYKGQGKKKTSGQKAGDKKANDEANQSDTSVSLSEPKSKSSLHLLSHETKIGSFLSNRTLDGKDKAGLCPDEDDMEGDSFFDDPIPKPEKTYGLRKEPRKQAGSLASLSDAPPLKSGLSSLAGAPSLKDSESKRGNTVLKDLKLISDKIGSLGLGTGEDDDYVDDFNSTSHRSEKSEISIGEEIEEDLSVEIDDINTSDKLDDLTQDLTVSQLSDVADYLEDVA
Sequence of Centrosomal protein 43/RET (Homo sapiens) (P07949 whole entry, looked up, canonical isoform): as the sequence (P07949 whole entry M918T, canonical isoform) above, with T918M counted along it
Sequence of Proto-oncogene tyrosine-protein kinase receptor Ret (P07949 whole entry, the tested form may be a part): as the sequence (P07949 whole entry M918T, canonical isoform) above, with T918M counted along it

IC50 [1]: 1 nM
IC50 [2]: 3 nM
Activity [3]: > 90%
Activity [4]: > 90%
IC50 [5]: 32 nM
inhibition [7]: Active
inhibition [9]: inactive
Activity [10]: inactive
Activity [11]: inactive
Activity (Homo sapiens [12]): inactive
inhibition [13]: Active
SMILES: CC(C)(C)c1cc(NC(=O)Cc2ccc(-n3cnc4cc(-c5ccc(S(C)(=O)=O)cc5)ccc43)cc2)no1
inhibition (Homo sapiens [6]): Active
inhibition (Homo sapiens [8]): Active
inhibition (BaF3): Active
Activity (Mus musculus [14]): inactive
Activity [15]: Non-Toxic
Activity [16]: Non-Toxic
inhibition (Mus musculus [17]): Active
